A short description of data set [1]: Metal chelating activity assessed as stoichiometric ratio of compound to Fe3+ ion at 0.1 to 0.5 mM of compound and metal ion mixture after 45 mins by spectrophotometric analysis. It is filed as physicochemical. The note with it: 0.75 h, 500 µM. A digest of the protocol: (§1)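 Job continuous-variation method at 23 °C. Compound dissolved in acetonitrile, then diluted to 0.1 mM stock in 1 mM acetate pH 6.5. Compound + ion at constant total 0.1–0.5 mM with varied mole fraction. After 45 min equilibration, UV absorbance scanned 210–310 nm. Stoichiometry taken from the intersection of lines. Mean ± SD, n = 3.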

The nature of data set [2]: Metal chelating activity assessed as stoichiometric ratio of compound to Fe2+ ion at 0.1 to 0.5 mM of compound and metal ion mixture after 45 mins by spectrophotometric analysis. The class given is physicochemical. The settings on record: 0.75 h, 500 µM. A digest of the protocol: as §1
In data set [3] the test system is ARPE-19. In words: Neuroprotective activity against Fenton reagent-induced ROS generation-stimulated cytotoxicity in human ARPE19 cells assessed as cell viability at 1 mM after 2 hrs by MTS assay. The class given is functional, cell-based. In a few lines:
(§2)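 Cells in 96-well format exposed 2 h to Fenton reagent (1 mM H2O2 + 1 mM Fe2+) with or without 1 mM compound in 0.16% DMSO. Viability by MTS assay, normalized to untreated cells without Fenton reagent (100%). Mean ± SEM, n = 4. ANOVA.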

Data set [4] can be described thus: Metal chelating activity assessed as stoichiometric ratio of compound to Cu2+ ion at 0.1 to 0.5 mM of compound and metal ion mixture after 45 mins by spectrophotometric analysis. It is filed as physicochemical. The note with it: 0.75 h, 500 µM. A digest of the protocol: as §1
A short description of data set [5]: Metal chelating activity assessed as stoichiometric ratio of compound to Mn2+ ion at 0.1 to 0.5 mM of compound and metal ion mixture after 45 mins by spectrophotometric analysis. The class given is physicochemical. The settings on record: 0.75 h, 500 µM. A digest of the protocol: as §1
Data set [6] relates to SH-SY5Y. In words: Cytotoxicity against human SH-SY5Y cells assessed as reduction in cell viability at 1 mM after 2 hrs by MTS assay. It is filed as cell-based. The note with it: 1000 µM. In a few lines: (§3)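 ARPE-19 grown in DMEM + 4% FBS and SH-SY5Y in EMEM/F12 + 10% FBS, at 37 °C, 5% CO2. Plated at 1 × 10^4 cells/well. Exposed 2 h to 1 mM compound (0.16% DMSO) without oxidant. Viability by MTS. Mean ± SEM, n = 4, ANOVA versus blank control.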
In general terms: Formazan colour is commonly taken as a measure of viable cells.

The nature of data set [7]: Metal chelating activity assessed as stoichiometric ratio of compound to Ca2+ ion at 0.1 to 0.5 mM of compound and metal ion mixture after 45 mins by spectrophotometric analysis. The class given is physicochemical. The settings on record: 0.75 h, 500 µM. A digest of the protocol:
as §1

In data set [8] the test system is SH-SY5Y. As to the kind of experiment: Neuroprotective activity against Fenton reagent-induced ROS generation in human SH-SY5Y cells assessed as increase in GSH level at 1 mM after 2 hrs by DTNB method. It is filed as functional, cell-based. In a few lines: (§4)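 Cells grown in 60 or 150 mm dishes and exposed 2 h to Fenton reagent (1 mM H2O2 + 1 mM Fe2+) with or without 1 mM compound in 0.16% DMSO. Intracellular glutathione then measured. Mean ± SEM, n = 6. ANOVA.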

A short description of data set [9]: Metal chelating activity assessed as stoichiometric ratio of compound to Mg2+ ion at 0.1 to 0.5 mM of compound and metal ion mixture after 45 mins by spectrophotometric analysis. The settings on record: 0.75 h, 500 µM. The class given is physicochemical. A digest of the protocol:
as §1

Data set [10] concerns SH-SY5Y. As to the kind of experiment: Neuroprotective activity against Fenton reagent-induced ROS generation-stimulated cytotoxicity in human SH-SY5Y cells assessed as cell viability at 1 mM after 2 hrs by MTS assay. It is filed as functional, cell-based. A digest of the protocol:
as §2

The nature of data set [11]: Metal chelating activity assessed as stoichiometric ratio of compound to Zn2+ ion at 0.1 to 0.5 mM of compound and metal ion mixture after 45 mins by spectrophotometric analysis. The class given is physicochemical. The settings on record: 0.75 h, 500 µM. In a few lines: as §1
Data set [12] can be described thus: Cytotoxicity against human ARPE19 cells assessed as reduction in cell viability at 1 mM after 2 hrs by MTS assay. It is filed as cell-based. The note with it: arpe-19, 2 h, 1000 µM. A digest of the protocol:
as §3

Data set [13] deals with ARPE-19. In words: Neuroprotective activity against Fenton reagent-induced ROS generation in human ARPE19 cells assessed as increase in GSH level at 1 mM after 2 hrs by DTNB method. The class given is functional, cell-based. In a few lines: as §4
Data set [14] is described as follows: Metal chelating activity assessed as stoichiometric ratio of compound to Cu+ ion at 0.1 to 0.5 mM of compound and metal ion mixture after 45 mins by spectrophotometric analysis. The class given is physicochemical. The note with it: 0.75 h, 500 µM. In a few lines:
as §1

The subject of data set [15] is ARPE-19. As to the kind of experiment: Neuroprotective activity against Fenton reagent-induced hydroxy radical-stimulated cytotoxicity in human ARPE19 cells assessed as cell survival at 1 to 1000 uM preincubated for 1 hr followed by Fenton reagent challenge for 2 hrs by fluorescence-based LIVE/DEAD viability/cytotoxicity assay. The class given is functional. In a few lines:
(§5)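 After a PBS wash, cells preincubated 1 h at 37 °C in serum-free medium with 1–1000 μM compound. Fenton reagent (Fe2+/H2O2, 100 μM final) then added for 2 h. Stained 15 min at 37 °C with calcein AM 8 μM and EthD-1 16 μM. Fluorescence read at 494/517 and 528/617 nm. % live cells calculated from blank-corrected single-dye controls; dead-cell control 70% ethanol. Mean ± SEM, n = 6.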

Data set [16] deals with SH-SY5Y. In words: Neuroprotective activity against Fenton reagent-induced hydroxy radical-stimulated cytotoxicity in human SH-SY5Y cells assessed as cell survival at 1 to 1000 uM preincubated for 1 hr followed by Fenton reagent challenge for 2 hrs by fluorescence-based LIVE/DEAD viability/cytotoxicity assay. The class given is functional. In a few lines:
as §5

Data set [17] is described as follows: Drug uptake in lens of C57BL/6 mouse assessed per mg of protein at 80 mg/kg, po administered everyday for 14 days by HPLC-MS analysis. The note with it: in vivo, 336 h. The class given is ADME, organism-based, Lens of camera-type eye. A digest of the protocol: (§6)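 C57BL/6 mice fed chow containing 0.05% compound (~80 mg/kg/day average) for 14 days. Perfused with PBS; brain, lens and neural retina homogenized in ice-cold 10 mM acetate pH 4 with internal standard. Extracted with TCA precipitation and chloroform. Analyzed by reverse-phase C18 HPLC.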

Data set [18] is described as follows: Drug uptake in neural retina of C57BL/6 mouse assessed per mg of protein at 80 mg/kg, po administered everyday for 14 days by HPLC-MS analysis. The class given is ADME, organism-based. The note with it: in vivo, 336 h. In a few lines:
as §6

The source made the active and inactive calls. The calls are words filed in the database; no cut-off is given here.

Regarding `O=C1CCC(=O)N1c1ncccn1`, the Ratio in data set [1] is recorded as 2.01; in data set [2] it was 2.06; in [4], 2.28; in [5] it was 1.98; in [7] it was 0; in [9], 0. For the same molecule, the Ratio is on record as 1.87 in [11] and 2.01 in [14]. Further, the result in the data set on ARPE-19 [3], in the data set with SH-SY5Y [8], in the data set on SH-SY5Y [10] and in the data set on ARPE-19 [13] was Active. Further, the Activity entry (in the data set with SH-SY5Y [6]; in [12]) was “Non-toxic” in each case.
For the molecule `COc1cc(OC)nc(N2CCCCC2)n1`, the outcome with ARPE-19 [3] and in the data set on SH-SY5Y [10] was inactive. Besides, the Activity entry (in the data set on SH-SY5Y [6]; in [12]) was “Non-toxic” in each case. Also, the result in the data set with SH-SY5Y [8] and with ARPE-19 [13] was Active.
For `Oc1cnc(N2CCCC2)nc1`, the result in the data set on ARPE-19 [3], in the data set with SH-SY5Y [8], in the data set with SH-SY5Y [10] and with ARPE-19 [13] was Active. Also, the Activity entry (with SH-SY5Y [6]; in [12]) was “Non-toxic” in each case.
As for `COc1cc(OC)nc(N2CCCC2)n1`, the outcome in the data set with ARPE-19 [3], with ARPE-19 [15], with SH-SY5Y [16] and with SH-SY5Y [10] was inactive. Also, the Activity result (in the data set with SH-SY5Y [6]; in data set [12]) was “Non-toxic” throughout. The outcome in the data set on SH-SY5Y [8] and in the data set on ARPE-19 [13] was Active.
`COc1cc(OC)nc(N2C(=O)CCCC2=O)n1`: the Ratio in [1] is reported as 2.08; in [2], 1.96; in data set [4], 1.96; in [5], 1.95; in data set [7] it was 0; in data set [9], 0. For the same molecule, the Ratio was found to be 2.06 in [11] and 1.9 in data set [14]. Further, the outcome in the data set with ARPE-19 [3], with SH-SY5Y [8], with SH-SY5Y [10] and in the data set on ARPE-19 [13] was Active. In addition, the Activity entry (in the data set on SH-SY5Y [6]; in [12]) was “Non-toxic” throughout.
In the case of `Oc1cnc(N2CCCCC2)nc1`, the result in the data set on ARPE-19 [3], in the data set on SH-SY5Y [8], in the data set on SH-SY5Y [10] and with ARPE-19 [13] was Active. Moreover, the Activity entry (in the data set with SH-SY5Y [6]; in [12]) was “Non-toxic” each time.
For the molecule `COc1nc(N2C(=O)CCCC2=O)nc(OC)c1O`, the Ratio in [1] was 1.82; in data set [2], 1.97; in data set [4], 1.86; in [5], 2.12; in [7] it was 0; in data set [9], 0. In addition, the Ratio in [11] turned out to be 2.09; in [14], 1.97. For the same molecule, the result with ARPE-19 [3], with SH-SY5Y [8], with SH-SY5Y [10] and in the data set on ARPE-19 [13] was Active. Moreover, the Drug uptake result in data set [17] and in data set [18] was “Active” throughout. For the same molecule, the Activity entry (with SH-SY5Y [6]; in data set [12]) was “Non-toxic” each time.
On to `COc1cc(OC)nc(N2C(=O)CCC2=O)n1`, for which the Ratio in data set [1] was found to be 2.05; in data set [2], 2.02; in data set [4], 2.01; in data set [5] it was 2.04; in [7], 0; in data set [9], 0. Besides, the results for the Ratio in data set [11] and in data set [14] were 2.07 and 1.92, respectively. In addition, the result in the data set with ARPE-19 [3], in the data set on SH-SY5Y [8], with SH-SY5Y [10] and in the data set with ARPE-19 [13] was Active. Moreover, the Activity result (in the data set with SH-SY5Y [6]; in data set [12]) was “Non-toxic” each time.
In the case of `O=C1CCCC(=O)N1c1ncc(O)cn1`, the Ratio is reported as 1.92 in data set [1]; 1.85 in [2]; 1.75 in data set [4]; 1.91 in data set [5]; 0 in data set [7]; 0 in data set [9]. The Ratio in [11] stood at 1.99; in [14], 1.86. For the same molecule, the outcome in the data set on ARPE-19 [3], in the data set on SH-SY5Y [8], with SH-SY5Y [10] and in the data set with ARPE-19 [13] was Active. In addition, the Drug uptake entry in data set [17] and in [18] was “Active” in each case. Further, the Activity entry (in the data set with SH-SY5Y [6]; in [12]) was “Non-toxic” each time.
With `c1cnc(N2CCCCC2)nc1`, the result in the data set with ARPE-19 [3] and with SH-SY5Y [10] was inactive. Moreover, the Activity entry (with SH-SY5Y [6]; in [12]) was “Non-toxic” in each case. The outcome with SH-SY5Y [8] and with ARPE-19 [13] was Active.
For the molecule `c1cnc(N2CCCC2)nc1`, the result in the data set with ARPE-19 [3], in the data set with ARPE-19 [15], in the data set on SH-SY5Y [16] and in the data set on SH-SY5Y [10] was inactive. In addition, the Activity entry (with SH-SY5Y [6]; in data set [12]) was “Non-toxic” each time. Also, the outcome in the data set with SH-SY5Y [8] and with ARPE-19 [13] was Active.
Consider `COc1nc(N2CCCC2)nc(OC)c1O`, for which the result in the data set with ARPE-19 [3], in the data set with SH-SY5Y [8], in the data set on SH-SY5Y [10] and in the data set with ARPE-19 [13] was Active. For the same molecule, the Activity entry (with SH-SY5Y [6]; in data set [12]) was “Non-toxic” throughout.
For the molecule `COc1nc(N2CCCCC2)nc(OC)c1O`, the result in the data set on ARPE-19 [3], with SH-SY5Y [8], with SH-SY5Y [10] and with ARPE-19 [13] was Active. Besides, the Activity entry (in the data set with SH-SY5Y [6]; in data set [12]) was “Non-toxic” in each case.
For the molecule `O=C1CCCC(=O)N1c1ncccn1`, the Ratio turned out to be 1.8 in data set [1]; 2.13 in data set [2]; 2.01 in [4]; 1.83 in [5]; 0 in data set [7]; 0 in data set [9]. The values for the Ratio in [11] and in data set [14] were 2.17 and 1.9, respectively. In addition, the outcome with ARPE-19 [3], in the data set with SH-SY5Y [8], in the data set on SH-SY5Y [10] and in the data set with ARPE-19 [13] was Active. The Activity result (in the data set with SH-SY5Y [6]; in data set [12]) was “Non-toxic” throughout.

Source of the values: ChEMBL document CHEMBL3739318, “Orally Bioavailable Metal Chelators and Radical Scavengers: Multifunctional Antioxidants for the Coadjutant Treatment of Neurodegenerative Diseases” (J Med Chem, 2015).
